The record followed here is ChEMBL document CHEMBL4834420, “Projected Dose Optimization of Amino- and Hydroxypyrrolidine Purine PI3Kδ Immunomodulators” (J Med Chem, 2021).

Data set [1] has as its target T1, Phosphatidylinositol 4,5-bisphosphate 3-kinase catalytic subunit delta isoform (Mus musculus, UniProt O35904).
T1 sequence (O35904 whole entry): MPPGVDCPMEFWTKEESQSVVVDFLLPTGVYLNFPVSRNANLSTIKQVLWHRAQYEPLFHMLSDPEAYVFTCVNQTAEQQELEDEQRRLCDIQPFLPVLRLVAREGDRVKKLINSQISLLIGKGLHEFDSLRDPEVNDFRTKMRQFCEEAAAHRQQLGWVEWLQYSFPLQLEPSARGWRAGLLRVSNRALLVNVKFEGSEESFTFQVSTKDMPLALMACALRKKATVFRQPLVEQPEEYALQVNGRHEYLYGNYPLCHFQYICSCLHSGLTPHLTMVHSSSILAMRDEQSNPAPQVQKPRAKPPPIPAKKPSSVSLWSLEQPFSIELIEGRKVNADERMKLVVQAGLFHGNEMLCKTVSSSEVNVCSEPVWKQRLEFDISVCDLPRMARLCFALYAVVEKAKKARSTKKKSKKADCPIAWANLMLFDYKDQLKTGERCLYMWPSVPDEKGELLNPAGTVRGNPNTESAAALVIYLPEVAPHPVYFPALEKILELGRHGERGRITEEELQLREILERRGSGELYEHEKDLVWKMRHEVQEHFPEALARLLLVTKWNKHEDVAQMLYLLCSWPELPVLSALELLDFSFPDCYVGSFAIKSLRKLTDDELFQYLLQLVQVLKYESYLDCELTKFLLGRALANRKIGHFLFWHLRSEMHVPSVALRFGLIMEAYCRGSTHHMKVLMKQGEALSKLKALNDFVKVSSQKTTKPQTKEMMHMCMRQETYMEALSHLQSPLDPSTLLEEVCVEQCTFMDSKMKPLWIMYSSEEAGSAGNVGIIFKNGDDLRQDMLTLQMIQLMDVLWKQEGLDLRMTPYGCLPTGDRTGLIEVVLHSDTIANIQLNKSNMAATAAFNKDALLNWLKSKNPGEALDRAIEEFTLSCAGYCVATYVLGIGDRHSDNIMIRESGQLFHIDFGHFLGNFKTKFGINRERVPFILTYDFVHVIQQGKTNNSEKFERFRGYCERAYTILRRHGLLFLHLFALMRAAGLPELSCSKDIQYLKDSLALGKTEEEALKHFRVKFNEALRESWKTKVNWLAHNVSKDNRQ
The data set can be described thus: Inhibition of mouse PI3Kdelta.

Data set [2] is described as follows: Volume of distribution in Beagle dog. Format: ADME, Canis lupus familiaris. The settings on record: in vivo.
In another data set the target is Cytochrome P450 2C19 (Homo sapiens, UniProt P33261). Put plainly: Inhibition of CYP2C19 (unknown origin). Format: ADME.
A short description of data set [3]: Plasma protein binding in Brown Norway rat at 10 mg/kg, po. Format: ADME, organism-based. The settings on record: read-out: PPB (converted).
A short description of data set [4]: Unbound volume of distribution in C57BL/6 mouse. Format: ADME. The settings on record: in vivo.
Data set [5] in a line: Unbound volume of distribution in Wistar Han rat. Format: ADME. To be noted: in vivo.
The target in data set [6] is T2, Phosphatidylinositol 4,5-bisphosphate 3-kinase catalytic subunit delta isoform (Homo sapiens, UniProt O00329).
T2 sequence (O00329 whole entry): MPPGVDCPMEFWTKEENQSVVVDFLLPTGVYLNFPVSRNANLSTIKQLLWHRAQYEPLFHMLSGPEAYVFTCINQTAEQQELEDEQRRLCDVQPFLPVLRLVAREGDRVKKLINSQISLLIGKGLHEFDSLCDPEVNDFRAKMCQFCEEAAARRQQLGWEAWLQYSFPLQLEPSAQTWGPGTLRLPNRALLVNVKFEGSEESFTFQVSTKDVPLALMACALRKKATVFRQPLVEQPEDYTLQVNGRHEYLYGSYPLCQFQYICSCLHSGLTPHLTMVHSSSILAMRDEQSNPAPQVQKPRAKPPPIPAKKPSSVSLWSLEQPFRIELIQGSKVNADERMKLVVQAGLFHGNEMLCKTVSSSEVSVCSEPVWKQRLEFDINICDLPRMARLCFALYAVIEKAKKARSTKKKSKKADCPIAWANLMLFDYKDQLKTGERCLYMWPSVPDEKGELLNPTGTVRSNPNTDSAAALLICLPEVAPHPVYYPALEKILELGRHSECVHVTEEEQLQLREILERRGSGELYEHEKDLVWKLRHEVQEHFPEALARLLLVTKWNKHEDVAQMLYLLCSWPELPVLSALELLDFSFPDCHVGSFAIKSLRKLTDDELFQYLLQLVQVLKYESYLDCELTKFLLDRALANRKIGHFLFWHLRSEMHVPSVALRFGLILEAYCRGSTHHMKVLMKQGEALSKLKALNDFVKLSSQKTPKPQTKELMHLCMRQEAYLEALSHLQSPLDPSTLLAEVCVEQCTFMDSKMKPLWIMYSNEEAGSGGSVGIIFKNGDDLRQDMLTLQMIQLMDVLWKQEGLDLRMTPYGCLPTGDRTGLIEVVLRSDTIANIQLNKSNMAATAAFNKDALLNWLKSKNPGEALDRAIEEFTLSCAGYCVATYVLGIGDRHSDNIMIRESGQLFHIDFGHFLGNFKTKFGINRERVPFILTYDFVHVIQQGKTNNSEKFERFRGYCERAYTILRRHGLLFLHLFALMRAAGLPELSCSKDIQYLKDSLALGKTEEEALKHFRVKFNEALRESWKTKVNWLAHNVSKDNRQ
The data set can be described thus: Inhibition of PI3Kdelta in human whole blood assessed as reduction in anti-CD79b antibody-induced CD69 expression preincubated for 60 mins followed by anti-CD79b antibody stimulation and measured after 3 hrs by FACS analysis. Format: tissue-based. On the technique in general: A flow cytometer gives signals particle by particle.

Data set [7] deals with T3, Phosphatidylinositol 4,5-bisphosphate 3-kinase catalytic subunit delta isoform (Mus musculus) (UniProt O35904).
T3 sequence (whole entry): T1 sequence (O35904 whole entry)
Put plainly: Inhibition of PI3Kdelta in Foxp3-GFP C57BL/6 mouse assessed as reduction in Treg population administered upto 7 days. To be noted: dose 30-100 mg/kg, time day <=7. The method in brief: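 C57BL/6 Foxp3-GFP reporter mice were dosed at 30 and 100 mg/kg/day for up to 7 days. Treg population was monitored by bioluminescence imaging 10 min after ip injection of 3 mg luciferin. Radiance was quantified as photons/s/cm²/steradian. Diphtheria toxin served as a positive control.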

For data set [8], the target named is Voltage-dependent L-type calcium channel subunit alpha-1C (Homo sapiens, UniProt Q13936). Put plainly: Inhibition of Cav1.2 (unknown origin).
Data set [9] is described as follows: Intrinsic clearance in human hepatocytes. Format: ADME, cell-based, Hepatocyte.
A further data set relates to P-gp (MDR1). The data set can be described thus: Efflux ratio of apparent permeability from basolateral to apical side over apical to basolateral side in dog MDCK2 cells expressing MDR1 PGP. Format: ADME, cell-based, Canis lupus familiaris, MDCKII-MDR1. The settings on record: MDCK-MDR1.
Data set [10] has as its target Sodium channel protein type 5 subunit alpha (Homo sapiens, UniProt Q14524). Put plainly: Inhibition of Nav1.5 (unknown origin).
Data set [11] is described as follows: Oral bioavailability in Beagle dog. Format: ADME, organism-based, Canis lupus familiaris. To be noted: in vivo.
A short description of data set [12]: Oral bioavailability in Wistar Han rat. Format: ADME, organism-based. The settings on record: in vivo.
A short description of data set [13]: Protein binding in Wistar Han rat plasma. Format: ADME, cell-free. The settings on record: read-out: PPB (converted).
The nature of data set [14]: Dissociation constant, pKa of compound. Format: physicochemical.
Data set [15] deals with T2, Phosphatidylinositol 4,5-bisphosphate 3-kinase catalytic subunit delta isoform. The data set can be described thus: Inhibition of PI3Kdelta in human Ramos cells assessed as reduction in anti-IgM-antibody-induced phosphorylation of AKT at Ser473 residue preincubated for 20 mins followed by anti-IgM antibody stimulation and measured after 30 mins by alphascreen assay. Format: cell-based. On the technique in general: In Alpha technology, singlet oxygen from a donor bead excites a nearby acceptor bead.

Structures are written as SMILES.

What is called IC50 is the concentration needed to halve the response being measured. As usually defined, the Vd is a proportionality between amount in the body and measured concentration, not a real space. The term CLint scaled denotes the rate of metabolic loss divided by the concentration. Low values mean slow turnover, high ones rapid turnover. One may read the efflux ratio as the permeability from basolateral to apical divided by that in the opposite direction, in the common usage. As a reminder, the bioavailability is the share of a dose that reaches the circulation, judged against a reference dose that is usually intravenous. For orientation: pKa means the pH at which an ionisable group is half protonated. A high value points to a group that holds its proton tightly.

Sequence of Voltage-dependent L-type calcium channel subunit alpha-1C (Q13936 whole entry): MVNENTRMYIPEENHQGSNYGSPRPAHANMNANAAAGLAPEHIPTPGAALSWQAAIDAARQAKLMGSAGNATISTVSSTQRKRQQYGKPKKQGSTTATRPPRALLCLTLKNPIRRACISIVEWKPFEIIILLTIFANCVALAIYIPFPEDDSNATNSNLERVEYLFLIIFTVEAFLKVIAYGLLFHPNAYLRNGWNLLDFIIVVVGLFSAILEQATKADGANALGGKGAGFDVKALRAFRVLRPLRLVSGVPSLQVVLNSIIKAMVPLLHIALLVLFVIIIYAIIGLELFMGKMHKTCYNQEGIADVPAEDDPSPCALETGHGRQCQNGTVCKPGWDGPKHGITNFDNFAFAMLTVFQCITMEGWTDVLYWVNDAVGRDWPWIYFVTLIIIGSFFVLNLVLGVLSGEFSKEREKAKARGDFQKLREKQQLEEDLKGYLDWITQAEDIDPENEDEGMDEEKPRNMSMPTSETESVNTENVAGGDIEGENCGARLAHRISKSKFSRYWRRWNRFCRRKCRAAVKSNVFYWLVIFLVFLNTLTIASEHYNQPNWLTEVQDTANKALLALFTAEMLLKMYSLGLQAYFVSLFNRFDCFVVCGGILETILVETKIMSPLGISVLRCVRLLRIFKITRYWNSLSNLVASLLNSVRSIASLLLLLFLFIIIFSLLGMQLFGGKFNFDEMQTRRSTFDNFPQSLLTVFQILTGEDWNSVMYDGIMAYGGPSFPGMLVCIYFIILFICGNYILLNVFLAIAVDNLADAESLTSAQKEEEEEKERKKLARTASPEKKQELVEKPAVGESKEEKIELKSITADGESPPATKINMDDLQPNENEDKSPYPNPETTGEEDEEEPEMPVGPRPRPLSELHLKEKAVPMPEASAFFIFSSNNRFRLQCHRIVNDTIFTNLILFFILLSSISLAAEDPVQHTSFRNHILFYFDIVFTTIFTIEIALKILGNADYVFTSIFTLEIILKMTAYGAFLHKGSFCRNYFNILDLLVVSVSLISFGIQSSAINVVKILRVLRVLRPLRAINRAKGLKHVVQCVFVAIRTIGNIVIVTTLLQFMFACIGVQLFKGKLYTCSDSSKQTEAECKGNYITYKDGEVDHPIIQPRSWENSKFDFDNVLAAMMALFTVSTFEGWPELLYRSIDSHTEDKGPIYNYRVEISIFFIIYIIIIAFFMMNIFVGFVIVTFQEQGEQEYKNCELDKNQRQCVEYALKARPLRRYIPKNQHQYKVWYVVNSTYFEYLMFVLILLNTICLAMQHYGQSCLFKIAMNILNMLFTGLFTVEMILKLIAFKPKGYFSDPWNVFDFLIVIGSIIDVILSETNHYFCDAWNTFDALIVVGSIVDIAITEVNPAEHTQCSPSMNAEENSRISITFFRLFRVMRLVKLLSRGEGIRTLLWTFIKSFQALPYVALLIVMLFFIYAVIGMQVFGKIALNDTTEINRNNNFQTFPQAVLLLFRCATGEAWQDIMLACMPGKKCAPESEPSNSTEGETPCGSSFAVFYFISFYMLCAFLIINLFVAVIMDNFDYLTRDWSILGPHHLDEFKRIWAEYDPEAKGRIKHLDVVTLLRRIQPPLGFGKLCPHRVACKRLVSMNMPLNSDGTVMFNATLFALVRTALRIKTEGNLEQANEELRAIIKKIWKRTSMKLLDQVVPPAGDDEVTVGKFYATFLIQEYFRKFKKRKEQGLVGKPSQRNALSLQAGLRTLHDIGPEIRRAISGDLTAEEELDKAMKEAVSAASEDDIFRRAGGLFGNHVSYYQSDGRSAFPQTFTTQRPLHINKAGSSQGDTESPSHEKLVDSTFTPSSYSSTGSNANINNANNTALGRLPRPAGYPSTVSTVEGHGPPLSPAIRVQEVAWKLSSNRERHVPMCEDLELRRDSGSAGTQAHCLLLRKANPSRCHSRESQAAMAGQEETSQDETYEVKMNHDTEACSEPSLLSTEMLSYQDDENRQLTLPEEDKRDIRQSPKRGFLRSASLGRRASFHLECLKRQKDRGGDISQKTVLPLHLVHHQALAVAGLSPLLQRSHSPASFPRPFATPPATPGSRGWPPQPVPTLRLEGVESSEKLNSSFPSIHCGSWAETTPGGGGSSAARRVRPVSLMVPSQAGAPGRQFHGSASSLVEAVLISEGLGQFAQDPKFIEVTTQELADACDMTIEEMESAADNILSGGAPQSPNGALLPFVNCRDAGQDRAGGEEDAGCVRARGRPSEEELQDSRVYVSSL
Sequence of Cytochrome P450 2C19 (P33261 whole entry): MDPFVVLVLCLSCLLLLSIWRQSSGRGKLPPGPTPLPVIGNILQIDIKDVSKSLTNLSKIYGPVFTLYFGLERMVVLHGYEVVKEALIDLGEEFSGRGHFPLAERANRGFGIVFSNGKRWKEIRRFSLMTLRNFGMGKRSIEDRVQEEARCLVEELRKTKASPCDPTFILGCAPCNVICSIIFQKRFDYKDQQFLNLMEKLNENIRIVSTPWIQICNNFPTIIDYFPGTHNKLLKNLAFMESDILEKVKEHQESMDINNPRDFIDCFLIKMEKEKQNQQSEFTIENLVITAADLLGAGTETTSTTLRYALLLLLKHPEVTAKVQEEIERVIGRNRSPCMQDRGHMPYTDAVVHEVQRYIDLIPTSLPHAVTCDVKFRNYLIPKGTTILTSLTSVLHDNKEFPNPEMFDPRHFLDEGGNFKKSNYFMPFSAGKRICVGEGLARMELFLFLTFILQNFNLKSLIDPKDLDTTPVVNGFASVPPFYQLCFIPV
Sequence of Sodium channel protein type 5 subunit alpha (Q14524 whole entry): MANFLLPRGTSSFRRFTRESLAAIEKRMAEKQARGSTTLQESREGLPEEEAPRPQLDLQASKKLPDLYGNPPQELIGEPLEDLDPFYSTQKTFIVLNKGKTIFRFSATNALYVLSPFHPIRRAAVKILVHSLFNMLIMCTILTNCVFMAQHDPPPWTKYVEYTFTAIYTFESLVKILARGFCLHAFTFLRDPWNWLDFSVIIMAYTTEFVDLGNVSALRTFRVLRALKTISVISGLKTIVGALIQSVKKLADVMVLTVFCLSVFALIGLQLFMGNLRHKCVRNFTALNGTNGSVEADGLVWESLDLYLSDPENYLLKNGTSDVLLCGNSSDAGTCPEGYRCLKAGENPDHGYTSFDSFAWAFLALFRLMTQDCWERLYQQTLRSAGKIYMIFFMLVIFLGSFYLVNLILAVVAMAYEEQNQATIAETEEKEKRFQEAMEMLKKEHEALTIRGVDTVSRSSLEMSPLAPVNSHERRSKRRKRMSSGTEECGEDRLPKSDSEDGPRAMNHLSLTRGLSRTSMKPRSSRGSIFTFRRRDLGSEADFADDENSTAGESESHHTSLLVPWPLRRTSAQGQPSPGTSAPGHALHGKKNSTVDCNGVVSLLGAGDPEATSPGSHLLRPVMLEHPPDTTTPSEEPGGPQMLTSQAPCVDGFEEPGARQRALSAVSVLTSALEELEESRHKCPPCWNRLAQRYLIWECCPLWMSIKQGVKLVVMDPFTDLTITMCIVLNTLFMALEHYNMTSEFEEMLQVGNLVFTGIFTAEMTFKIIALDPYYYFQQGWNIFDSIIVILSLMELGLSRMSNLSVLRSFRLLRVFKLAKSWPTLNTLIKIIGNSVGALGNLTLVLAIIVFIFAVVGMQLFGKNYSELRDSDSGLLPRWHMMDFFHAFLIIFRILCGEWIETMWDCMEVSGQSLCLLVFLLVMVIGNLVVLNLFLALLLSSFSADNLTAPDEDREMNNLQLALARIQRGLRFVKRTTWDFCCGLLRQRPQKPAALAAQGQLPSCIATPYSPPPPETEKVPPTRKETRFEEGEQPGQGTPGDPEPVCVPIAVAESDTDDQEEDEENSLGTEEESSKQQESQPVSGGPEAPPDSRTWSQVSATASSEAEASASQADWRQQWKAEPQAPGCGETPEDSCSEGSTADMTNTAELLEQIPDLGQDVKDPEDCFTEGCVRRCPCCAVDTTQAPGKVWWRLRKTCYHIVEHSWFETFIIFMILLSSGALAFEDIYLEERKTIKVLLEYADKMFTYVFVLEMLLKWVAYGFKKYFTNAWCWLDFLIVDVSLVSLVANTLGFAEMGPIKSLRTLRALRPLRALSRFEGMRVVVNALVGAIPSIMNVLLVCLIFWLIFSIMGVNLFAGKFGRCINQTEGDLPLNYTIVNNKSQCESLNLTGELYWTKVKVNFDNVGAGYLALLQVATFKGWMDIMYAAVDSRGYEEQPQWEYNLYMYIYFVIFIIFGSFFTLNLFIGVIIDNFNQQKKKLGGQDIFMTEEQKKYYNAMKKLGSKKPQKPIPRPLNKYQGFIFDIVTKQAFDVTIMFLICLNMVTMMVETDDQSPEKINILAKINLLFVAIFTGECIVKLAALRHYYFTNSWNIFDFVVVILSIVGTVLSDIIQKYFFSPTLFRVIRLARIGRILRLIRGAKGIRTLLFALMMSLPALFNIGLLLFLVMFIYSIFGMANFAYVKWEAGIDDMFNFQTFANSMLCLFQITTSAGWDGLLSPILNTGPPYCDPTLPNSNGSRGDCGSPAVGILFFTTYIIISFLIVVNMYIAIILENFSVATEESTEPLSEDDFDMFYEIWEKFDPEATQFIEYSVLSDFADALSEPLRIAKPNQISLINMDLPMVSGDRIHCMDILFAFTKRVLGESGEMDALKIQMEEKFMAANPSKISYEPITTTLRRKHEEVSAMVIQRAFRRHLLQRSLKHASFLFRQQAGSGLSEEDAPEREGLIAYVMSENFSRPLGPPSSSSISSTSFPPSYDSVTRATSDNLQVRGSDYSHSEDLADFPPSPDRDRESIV

Consider `CCn1c(-c2cnc(C)nc2)nc2c(N[C@H]3CCN(C(=O)C4CC4)C3)ncnc21`, for which the IC50 in data set [1] was 2.2 nM; on Cytochrome P450 2C19 it was above 50000 nM; in data set [6] it was 65 nM; in data set [8], above 50000 nM; in data set [10] it was above 50000 nM; in data set [15], 20 nM. In data set [2], this compound returned a Vd of 1.5 L/kg. Also, the results for the fraction unbound in [3] and in data set [13] were 0.59 and 0.18, respectively. For the same compound, the Vdu in data set [4] worked out at 0.4 L/kg; in [5] it was 6.3 L/kg. The Activity entry in data set [7] is “Dose-Dependent Effect”. Moreover, in data set [9], the CLint scaled was below 2 mL/min/kg. Further, the efflux ratio in the data set with P-gp (MDR1) came out at 16. In addition, the bioavailability was determined as 95% in data set [11] and 55% in data set [12]. The compound also displayed a pKa in data set [14] of 3.06.
